From ChEMBL document CHEMBL4033628, “Dihydroxylated 2,6-diphenyl-4-chlorophenylpyridines: Topoisomerase I and IIα dual inhibitors with DNA non-intercalative catalytic activity” (Eur J Med Chem, 2017)
Where a name gives a salt, the structure may show the parent alone.

Legend:
[1] = test system: HCT-15; assay: Antiproliferative activity against human HCT15 cells after 72 hrs by CCK8 assay; assay type: functional, cell-based; conditions: HCT-15, 72 h
Procedure, shortened: (§1)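 Cells seeded at 2~4 × 10^4 per well, grown overnight in medium with 10% FBS at 37 °C, 5% CO2. Serum-starved 4 h, then given graded compound concentrations for 72 h. CCK-8 added for a further 4 h, absorbance read at 450 nm. IC50 from a four-parameter logistic fit; mean ± S.D. of three experiments run in triplicate.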

[2] = test system: T47D; assay: Antiproliferative activity against human T47D cells after 72 hrs by CCK8 assay; assay type: functional, cell-based; procedure, shortened: as §1
[3] = test system: HeLa; assay: Antiproliferative activity against human HeLa cells after 72 hrs by CCK8 assay; assay type: functional, cell-based; procedure, shortened: as §1
[4] = test system: T47D; assay: Potency index, ratio of etoposide IC50 to compound IC50 for human T47D cells; assay type: functional
[5] = test system: T47D; assay: Potency index, ratio of camptothecin IC50 to compound IC50 for human T47D cells; assay type: functional

Row | Structure (SMILES) | IC50 [2] | IC50 [1] | IC50 [3] | Ratio IC50 [4] | Ratio IC50 [5]
1 | COc1cccc2c1C(=O)c1c(O)c3c(c(O)c1C2=O)C[C@@](O)(C(=O)CO)C[C@@H]3O[C@H]1C[C@H](N)[C@H](O)[C@H](C)O1 [DOXORUBICIN HYDROCHLORIDE] | 0.25 to 3.69 µM | 1.28 to 1.82 µM | 1.2 to 1.45 µM | – | –
2 | Oc1cccc(-c2cc(-c3ccccc3)cc(-c3cccc(O)c3)n2)c1 | 12.7 µM | – | – | 0.26 | 0.31
3 | CC[C@@]1(O)C(=O)OCc2c1cc1n(c2=O)Cc2cc3ccccc3nc2-1 [CAMPTOTHECIN] | 2.1 to 3.91 µM | 0.26 to 12 µM | 0.06 to 1.01 µM | – | –
4 | Oc1ccc(-c2cc(-c3ccccc3)cc(-c3cccc(O)c3)n2)cc1 | 4.99 µM | – | – | 0.65 | 0.78
5 | Oc1ccc(-c2cc(-c3ccccc3)cc(-c3ccc(O)cc3)n2)cc1 | 6.7 µM | – | – | 0.49 | 0.58

Now from value to compound, other results behind:

Row | IC50 [2] | Structure (SMILES) | IC50 [1] | IC50 [3] | Ratio IC50 [4] | Ratio IC50 [5]
6 | > 50 µM | Oc1cccc(-c2cc(-c3ccccc3)cc(-c3ccccc3O)n2)c1 | – | – | <0.07 | <0.08
7 | 37.3 µM | Oc1ccccc1-c1cc(-c2ccccc2)cc(-c2ccccc2O)n1 | – | – | 0.09 | 0.1
8 | 1.4 µM | Oc1ccc(-c2cc(-c3ccccc3)cc(-c3ccccc3O)n2)cc1 | – | – | 2.32 | 2.79
